# Source: ChEMBL document CHEMBL1149586 (Bioorg Med Chem, 2007)
# Target: Stromelysin-1 (Homo sapiens, UniProt P08254)
# Experiment: Inhibition of MMP3
# Stromelysin-1, sequence (P08254 whole entry): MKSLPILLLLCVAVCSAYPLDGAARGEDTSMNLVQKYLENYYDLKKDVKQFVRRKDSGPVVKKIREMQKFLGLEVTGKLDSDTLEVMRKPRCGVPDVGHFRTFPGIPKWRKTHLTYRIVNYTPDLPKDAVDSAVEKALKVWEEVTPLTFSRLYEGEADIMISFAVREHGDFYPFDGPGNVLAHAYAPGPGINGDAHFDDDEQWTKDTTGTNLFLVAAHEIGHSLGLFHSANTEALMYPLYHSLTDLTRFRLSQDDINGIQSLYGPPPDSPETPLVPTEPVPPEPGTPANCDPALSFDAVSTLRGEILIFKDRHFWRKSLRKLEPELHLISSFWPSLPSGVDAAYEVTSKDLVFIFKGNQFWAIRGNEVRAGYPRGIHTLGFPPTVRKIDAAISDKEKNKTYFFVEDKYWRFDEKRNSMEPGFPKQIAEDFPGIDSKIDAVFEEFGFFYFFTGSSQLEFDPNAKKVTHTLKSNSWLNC
row,IC50 [nM],Compound
1,> 10000,CCCCCC/C=C(\CC(=O)NO)C(=O)N[C@@H](Cc1c[nH]c2ccccc12)C(=O)NC
2,8610,C/C=C/C=C(\CC(=O)NO)C(=O)N[C@@H](Cc1c[nH]c2ccccc12)C(=O)NC
3,21000,CNC(=O)[C@H](Cc1c[nH]c2ccccc12)NC(=O)/C(=C/C=C/c1ccccc1)CC(=O)NO
4,1920,CNC(=O)[C@H](Cc1c[nH]c2ccccc12)NC(=O)/C(=C/CCc1ccccc1)CC(=O)NO

# Target: Collagenase 3 (Homo sapiens, UniProt P45452)
# Experiment: Inhibition of MMP13
# Summary of the method: (§1)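 Human recombinant pro-enzymes, freshly activated with p-aminophenylmercuric acetate at 37 °C for 2 h. Used at 0.6 nM for MMP-13 and 3.8 nM for MMP-8. Incubated with compound from 1 to 5000 nM. Assay began with addition of a fluorogenic substrate (1–10 nM). Initial rates of peptide cleavage were measured fluorimetrically, with (Vi) and without (Vo) compound.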
row,IC50 [nM],Compound
1,122,CCCCCC/C=C(\CC(=O)NO)C(=O)N[C@@H](Cc1c[nH]c2ccccc12)C(=O)NC

# Target: Matrix metalloproteinase-14 (Homo sapiens, UniProt P50281)
# Experiment: Inhibition of MMP14
row,IC50 [nM],Compound
1,2660,CCCCCC/C=C(\CC(=O)NO)C(=O)N[C@@H](Cc1c[nH]c2ccccc12)C(=O)NC
2,913,C/C=C/C=C(\CC(=O)NO)C(=O)N[C@@H](Cc1c[nH]c2ccccc12)C(=O)NC
3,2490,CNC(=O)[C@H](Cc1c[nH]c2ccccc12)NC(=O)/C(=C/C=C/c1ccccc1)CC(=O)NO
4,53100,CNC(=O)[C@H](Cc1c[nH]c2ccccc12)NC(=O)/C(=C/CCc1ccccc1)CC(=O)NO
5,10,CNC(=O)[C@H](Cc1c[nH]c2ccccc12)NC(=O)/C(=C/C(C)C)CC(=O)NO
6,13.4,CNC(=O)[C@H](Cc1c[nH]c2ccccc12)NC(=O)[C@@H](CC(=O)NO)CC(C)C [ILOMASTAT]

# Target: T1, Interstitial collagenase (Homo sapiens, UniProt P03956)
# T1 sequence (P03956 whole entry): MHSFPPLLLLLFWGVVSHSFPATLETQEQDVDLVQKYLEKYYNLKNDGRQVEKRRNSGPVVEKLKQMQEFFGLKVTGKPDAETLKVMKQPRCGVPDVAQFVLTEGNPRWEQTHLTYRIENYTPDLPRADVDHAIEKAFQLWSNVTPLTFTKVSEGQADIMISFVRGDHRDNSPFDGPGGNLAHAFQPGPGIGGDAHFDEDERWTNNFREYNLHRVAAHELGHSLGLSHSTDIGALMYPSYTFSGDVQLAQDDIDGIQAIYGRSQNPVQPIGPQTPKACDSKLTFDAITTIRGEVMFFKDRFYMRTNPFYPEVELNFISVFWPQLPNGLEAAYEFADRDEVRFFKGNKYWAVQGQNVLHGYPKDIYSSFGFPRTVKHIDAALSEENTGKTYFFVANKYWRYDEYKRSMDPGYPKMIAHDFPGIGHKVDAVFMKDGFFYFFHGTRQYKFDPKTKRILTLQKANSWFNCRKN
# Experiment: Inhibition of MMP1
row,IC50 [nM],Compound
1,32000,CCCCCC/C=C(\CC(=O)NO)C(=O)N[C@@H](Cc1c[nH]c2ccccc12)C(=O)NC
2,984,C/C=C/C=C(\CC(=O)NO)C(=O)N[C@@H](Cc1c[nH]c2ccccc12)C(=O)NC
3,1240,CNC(=O)[C@H](Cc1c[nH]c2ccccc12)NC(=O)/C(=C/C=C/c1ccccc1)CC(=O)NO
4,9130,CNC(=O)[C@H](Cc1c[nH]c2ccccc12)NC(=O)/C(=C/CCc1ccccc1)CC(=O)NO
5,18,CNC(=O)[C@H](Cc1c[nH]c2ccccc12)NC(=O)/C(=C/C(C)C)CC(=O)NO

# Target: Matrix metalloproteinase-9 (Homo sapiens, UniProt P14780)
# Experiment: Inhibition of MMP9
# Matrix metalloproteinase-9, sequence (P14780 whole entry): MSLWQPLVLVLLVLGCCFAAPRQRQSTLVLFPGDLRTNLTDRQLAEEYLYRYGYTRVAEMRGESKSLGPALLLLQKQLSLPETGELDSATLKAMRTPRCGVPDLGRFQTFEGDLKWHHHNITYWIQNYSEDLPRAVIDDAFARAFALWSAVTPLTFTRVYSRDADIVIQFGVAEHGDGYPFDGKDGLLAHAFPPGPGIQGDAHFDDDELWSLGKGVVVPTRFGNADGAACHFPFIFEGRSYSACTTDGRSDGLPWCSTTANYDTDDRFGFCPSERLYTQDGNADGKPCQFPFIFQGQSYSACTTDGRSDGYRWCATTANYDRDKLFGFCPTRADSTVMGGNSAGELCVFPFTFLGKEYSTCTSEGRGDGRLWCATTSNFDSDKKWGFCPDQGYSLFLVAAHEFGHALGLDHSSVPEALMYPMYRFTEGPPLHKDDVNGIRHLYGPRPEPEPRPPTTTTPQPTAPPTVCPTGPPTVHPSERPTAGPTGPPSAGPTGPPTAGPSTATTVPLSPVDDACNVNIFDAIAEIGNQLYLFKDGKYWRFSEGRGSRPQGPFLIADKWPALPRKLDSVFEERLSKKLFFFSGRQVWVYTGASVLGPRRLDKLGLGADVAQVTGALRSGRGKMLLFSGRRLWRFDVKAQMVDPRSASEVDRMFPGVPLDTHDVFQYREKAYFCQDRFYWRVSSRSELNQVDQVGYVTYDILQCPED
row,IC50 [nM],Compound
1,> 10000,CCCCCC/C=C(\CC(=O)NO)C(=O)N[C@@H](Cc1c[nH]c2ccccc12)C(=O)NC
2,974,C/C=C/C=C(\CC(=O)NO)C(=O)N[C@@H](Cc1c[nH]c2ccccc12)C(=O)NC
3,38,CNC(=O)[C@H](Cc1c[nH]c2ccccc12)NC(=O)/C(=C/C=C/c1ccccc1)CC(=O)NO
4,45,CNC(=O)[C@H](Cc1c[nH]c2ccccc12)NC(=O)/C(=C/CCc1ccccc1)CC(=O)NO
5,17,CNC(=O)[C@H](Cc1c[nH]c2ccccc12)NC(=O)/C(=C/C(C)C)CC(=O)NO

# Target: 72 kDa type IV collagenase (Homo sapiens, UniProt P08253)
# Experiment: Inhibition of MMP2
# Summary of the method: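 Incubated with compound at 1 to 5000 nM. Started with a fluorogenic quenched peptide substrate (1–10 nM). Initial hydrolysis rate, with (Vi) and without (Vo) compound, was followed by fluorescence.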
# 72 kDa type IV collagenase, sequence (P08253 whole entry): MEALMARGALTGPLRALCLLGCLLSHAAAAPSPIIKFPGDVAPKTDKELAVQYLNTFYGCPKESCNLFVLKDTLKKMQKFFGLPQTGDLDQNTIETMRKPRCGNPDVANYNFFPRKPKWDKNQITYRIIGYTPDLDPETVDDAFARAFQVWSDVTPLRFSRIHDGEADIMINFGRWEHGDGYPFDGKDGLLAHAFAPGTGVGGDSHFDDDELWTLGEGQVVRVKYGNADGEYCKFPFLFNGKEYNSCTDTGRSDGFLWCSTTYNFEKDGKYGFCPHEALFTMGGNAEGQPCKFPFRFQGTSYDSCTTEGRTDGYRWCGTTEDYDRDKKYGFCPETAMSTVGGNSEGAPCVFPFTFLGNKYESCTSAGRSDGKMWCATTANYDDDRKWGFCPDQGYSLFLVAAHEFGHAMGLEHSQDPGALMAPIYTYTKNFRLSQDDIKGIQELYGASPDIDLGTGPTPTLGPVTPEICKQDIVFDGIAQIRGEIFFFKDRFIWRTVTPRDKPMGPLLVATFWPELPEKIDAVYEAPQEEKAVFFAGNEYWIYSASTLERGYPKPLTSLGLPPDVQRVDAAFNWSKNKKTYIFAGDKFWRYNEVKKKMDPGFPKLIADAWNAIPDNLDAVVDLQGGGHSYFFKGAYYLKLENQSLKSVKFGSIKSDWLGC
row,IC50 [nM],Compound
1,123,CCCCCC/C=C(\CC(=O)NO)C(=O)N[C@@H](Cc1c[nH]c2ccccc12)C(=O)NC
2,78500,C/C=C/C=C(\CC(=O)NO)C(=O)N[C@@H](Cc1c[nH]c2ccccc12)C(=O)NC
3,120,CNC(=O)[C@H](Cc1c[nH]c2ccccc12)NC(=O)/C(=C/C=C/c1ccccc1)CC(=O)NO
4,280,CNC(=O)[C@H](Cc1c[nH]c2ccccc12)NC(=O)/C(=C/CCc1ccccc1)CC(=O)NO
5,9.2,CNC(=O)[C@H](Cc1c[nH]c2ccccc12)NC(=O)/C(=C/C(C)C)CC(=O)NO

# Target: Neutrophil collagenase (Homo sapiens, UniProt P22894)
# Experiment: Inhibition of MMP8
# Summary of the method: as §1
# Neutrophil collagenase, sequence (P22894 whole entry): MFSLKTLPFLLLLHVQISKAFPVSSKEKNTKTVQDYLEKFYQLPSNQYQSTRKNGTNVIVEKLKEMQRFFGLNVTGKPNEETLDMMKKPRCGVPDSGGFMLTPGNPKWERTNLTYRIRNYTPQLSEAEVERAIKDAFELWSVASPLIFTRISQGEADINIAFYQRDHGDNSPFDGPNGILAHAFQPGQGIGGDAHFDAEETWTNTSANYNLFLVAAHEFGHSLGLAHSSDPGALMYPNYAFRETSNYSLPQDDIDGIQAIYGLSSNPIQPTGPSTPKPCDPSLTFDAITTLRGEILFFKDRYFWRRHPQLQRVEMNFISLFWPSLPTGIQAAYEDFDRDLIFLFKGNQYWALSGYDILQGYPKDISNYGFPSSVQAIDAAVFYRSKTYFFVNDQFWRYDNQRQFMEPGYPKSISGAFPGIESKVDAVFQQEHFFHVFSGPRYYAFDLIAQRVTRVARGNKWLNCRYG
row,IC50 [nM],Compound
1,101,CCCCCC/C=C(\CC(=O)NO)C(=O)N[C@@H](Cc1c[nH]c2ccccc12)C(=O)NC
